The clearance is the rate of elimination divided by the concentration. By AUC(0-t) is commonly meant exposure summed from dosing to a finite time, without extrapolation to infinity. The term Cmax denotes the peak of the concentration-time curve. Broadly, the bioavailability is the share of a dose that reaches the circulation, judged against a reference dose that is usually intravenous.

Activity calls are given as the source filed them. The rule behind the calls is not given here. Where only a bound is given, the exact number is not on record here.

Data set [1] in a line: Clearance in monkey plasma. Type of data set: ADME, cell-free, Macaca mulatta. To be noted: rhesus monkey.
A short description of data set [2]: Clearance in Sprague-Dawley rat at 1 mg/kg, iv measured upto 24 hrs by HPLC-MS/MS analysis. The settings on record: in vivo. Type of data set: ADME, organism-based.
Data set [3] in a line: Terminal half life in Sprague-Dawley rat at 1 mg/kg, iv measured upto 24 hrs by HPLC-MS/MS analysis. The format is ADME, organism-based. The settings on record: in vivo, read-out: beta t1/2 (converted).
The nature of data set [4]: AUC (0 to 7 hrs) in Sprague-Dawley rat at 1 mg/kg, iv measured upto 24 hrs by HPLC-MS/MS analysis. The format is ADME, organism-based. The arrangement: time < 7 hr, dose 1 mg/kg, route intravenous. The settings on record: in vivo.
Data set [5] is described as follows: Apparent half life in dog. The format is ADME, Canis lupus familiaris. The settings on record: in vivo, read-out: t1/2(app) (converted).
Data set [6] in a line: Clearance in dog plasma. The format is ADME, cell-free, Canis lupus familiaris.
Data set [7] in a line: Apparent half life in monkey. To be noted: rhesus monkey, in vivo; read-out: t1/2(app) (converted). The format is ADME, Macaca mulatta.
The nature of data set [8]: Volume of distribution at steady state in Sprague-Dawley rat at 1 mg/kg, iv measured upto 24 hrs by HPLC-MS/MS analysis. Type of data set: ADME, organism-based. The settings on record: in vivo, read-out: Vdss.
Data set [9] is described as follows: Prodrug activation in monkey. To be noted: rhesus monkey. The arrangement: species or system Macaca mulatta.
Data set [10] in a line: Prodrug activation in dog. Also on record: species or system Canis lupus familiaris.
Data set [11] is described as follows: AUC (0 to 7 hrs) in Sprague-Dawley rat at 3 mg/kg, po measured upto 24 hrs by HPLC-MS/MS analysis. The format is ADME, organism-based. Also on record: time < 7 hr, dose 3 mg/kg, route oral. The settings on record: in vivo.
The subject of data set [12] is Rattus norvegicus. The experiment in a line: In vivo inhibition of NEP in po dosed Sprague-Dawley rat assessed as increase in PANP level measured up to 8 hrs. Type of data set: functional, organism-based. The gist of the method:
(§1)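 ANP potentiation model in conscious, chronically cannulated adult male Sprague–Dawley rats. Rats received an IV infusion of rat ANP to saturate the clearance receptors, so that ANP was removed mainly by NEP. The ethyl ester prodrug was then dosed orally. Blood was sampled at baseline and at intervals up to 8 h. Plasma ANP was read as % baseline, alongside parent plasma levels.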

Data set [13] can be described thus: Prodrug activation in rat.
Data set [14] can be described thus: Cmax in Sprague-Dawley rat at 3 mg/kg, po measured upto 24 hrs by HPLC-MS/MS analysis. Type of data set: ADME, organism-based. The arrangement: dose 3 mg/kg, route oral. To be noted: in vivo.
A short description of data set [15]: Oral bioavailability in Sprague-Dawley rat at 3 mg/kg measured upto 24 hrs by HPLC-MS/MS analysis. Type of data set: ADME, organism-based. To be noted: in vivo.
A short description of data set [16]: Stability in human liver microsomes assessed as intrinsic clearance. The format is ADME, Microsome. The settings on record: read-out: CLH. In general terms: Liver microsomes are a subcellular fraction often used to study metabolism.
Data set [17] has as its system Rattus norvegicus. The experiment in a line: In vivo inhibition of NEP in Sprague-Dawley rat assessed as increase in PANP level at 30 mg/kg, po measured after 15 mins. Type of data set: functional, organism-based. An outline of the steps: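 Conscious, chronically cannulated adult male Sprague–Dawley rats received an IV infusion of rat ANP to saturate natriuretic peptide clearance receptors, so ANP elimination relied mainly on NEP. The ethyl ester prodrug was then given orally at 30 mg/kg. Blood was drawn at baseline before dosing and at intervals up to 8 h, and plasma ANP was expressed as % baseline, with parallel PK.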

Data set [18] is described as follows: Volume of distribution in Sprague-Dawley rat at 1 mg/kg, iv. Type of data set: ADME, organism-based. The settings on record: in vivo.
Data set [19] in a line: Half life in Sprague-Dawley rat at 1 mg/kg, iv. Type of data set: ADME, organism-based. To be noted: in vivo.
Data set [20] is described as follows: Intrinsic clearance in rat Hepatocyte assessed per million cells. The format is ADME, cell-based. To be noted: hepatocytes, read-out: CLH.
The nature of data set [21]: Stability in rat liver microsomes assessed as intrinsic clearance. Type of data set: ADME, Microsome. To be noted: read-out: CLH.
The nature of data set [22]: Clearance in Sprague-Dawley rat at 1 mg/kg, iv. The format is ADME, organism-based. To be noted: in vivo.
A short description of data set [23]: Plasma concentration in Sprague-Dawley rat at 30 mg/kg, po. The format is ADME, organism-based. To be noted: in vivo. An outline of the steps: as §1
Data set [24] in a line: Oral bioavailability in Sprague-Dawley rat at 3 mg/kg. Type of data set: ADME, organism-based. The settings on record: in vivo.
Data set [25] can be described thus: Intrinsic clearance in human Hepatocyte assessed per million cells. Type of data set: ADME, cell-based. To be noted: hepatocytes, read-out: CLH.

For `O=C(O)CCC(=O)N[C@@H](CC(=O)O)Cc1ccc(-c2cccc(Cl)c2)cc1`, the figures for the clearance in [1], in data set [2] and in [6] were 3 mL/min/kg, 5 mL/min/kg and 29 mL/min/kg, respectively. Further, the half-life is 0.8 h in data set [3], 0.8 h in data set [5] and 4 h in data set [7]. For the same compound, in [4], the AUC(0-t) at 7 h was 8.73 µM·h. Besides, in [8], the Vd stood at 0.1 L/kg.
As to `CCOC(=O)C[C@@H](Cc1ccc(-c2cccc(Cl)c2)cc1)NC(=O)CCC(=O)O`, the values for the Activity in data set [9], in [10] and in [13] were 69%, 5% and 99%, respectively. This compound came in with an area under the curve AUC(0-t) at 7 h in data set [11] of 10.1 µM·h. Besides, the inhibition entry with Rattus norvegicus [12] is “Dose-dependent effect”. In data set [14], this compound came in with a Cmax of 12.6 µM. Besides, the bioavailability in data set [15] is 42%.
`O=C(O)CCC(=O)N[C@@H](CC(=O)O)Cc1ccc(-c2ccccc2)cc1`: the microsomal CLint in data set [16] and in data set [21] was less than 3.42 µL/min/mg each time. For the same compound, in the data set with Rattus norvegicus [17], the inhibition entry was “Active”. This compound also came in with a Vd in [18] of 0.2 L/kg. Further, in [19], the half-life was 2.5 h. In addition, the values for the hepatocyte CLint in data set [20] and in data set [25] were 2.1 µL/min/1e6 cells and 0.68 µL/min/1e6 cells, respectively. The compound also had a clearance in data set [22] of 11 mL/min/kg. This compound gave a concentration in data set [23] greater than 2 µM. In data set [24], the bioavailability is 66%.
Regarding `CCOC(=O)[C@H](C)C[C@@H](Cc1ccc(-c2ccccc2)cc1)NC(=O)CCC(=O)O`, in the data set with Rattus norvegicus [17], the inhibition entry is “Active”.
In turn, `CCOC(=O)C[C@@H](Cc1ccc(-c2cc(Cl)ccc2OC)cc1)NC(=O)CCC(=O)O` returned an AUC(0-t) at 7 h in [11] of 5.63 µM·h. Also, the highest level in data set [14] (Cmax) was 5.38 µM. In addition, in [15], the bioavailability was found to be 25%.
`COc1ccc(Cl)cc1-c1ccc(C[C@H](CC(=O)O)NC(=O)CCC(=O)O)cc1` came in with a clearance in data set [2] of 5 mL/min/kg. Further, in data set [3], the half-life is 1 h. For the same compound, the AUC(0-t) at 7 h in data set [4] was 8.1 µM·h. In addition, the Vd in [8] came to 0.1 L/kg.

The record behind these values is ChEMBL document CHEMBL4334554, “Structure-Guided Design of Substituted Biphenyl Butanoic Acid Derivatives as Neprilysin Inhibitors” (ACS Med Chem Lett, 2020).
